Hits are enriched below; roughly 2.7% of the tested compounds scored in any of these assays.
MC4R antagonist: blocks human MC4R cAMP signaling; MC4R-expressing cells, MTII-stimulated cAMP, LANCE TR-FRET; inhibition, % at 6.5 µM; 0.48% of 360,000 active; AID 540295;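 active means inhibition above its plate's cutoff, the mean of tested wells on that plate plus 3 SD, cut at about 29% in these data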;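 further: 0% = Melanotan II alone and 100% = Melanotan II plus saturating MCL0020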
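System: U2OS cells stably expressing human melanocortin 4 receptor (MC4R). Reagent: Melanotan II challenge after compound preincubation. Doses: 6.5 µM. Times: 30-min compound, 1-h challenge, 1-h detection, room temperature. Measured by: TR-FRET with Eu-cAMP and labeled anti-cAMP, 671 nm. Replicates: singlicate.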
MC4R ag barr: activates human MC4R beta-arrestin recruitment; P32245; 0.98% of 360,000 active; U2OS MC4R beta-arrestin complementation, luminescence; percent of melanotan II response, DMSO zero; activation, % at 8.9 µM;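 active means activation above a per-plate cutoff, the mean activation of sample wells on that plate plus 3 SD, cut at about 8% in these data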
PG9 binder: binds the HIV-1 gp120 antibody PG9; 0.43% of 360,000 active; TR-FRET gp120-PG9 antibody binding; inhibition, % at 6.7 µM; in the data active means inhibition above about 8.5%
Rev-erbA mod: modulators of human Rev-erb alpha DNA binding. P20393. Rev-erbα–FITC-DNA binding, fluorescence polarization, 90 min. activity, % at 10 µM. 0.79% of 370,000 active;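 active means activity above about 14%, limit read from the data; passing the limit was not always enough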;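 further: 0% = DMSO wells with 35 nM protein and 100% = DMSO wells with 750 nM protein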
NR2E3 ag-1: agonists of human nuclear receptor NR2E3; Q9Y5X4; GST-NR2E3/biotin-RetCOR TR-FRET, 1536-well; inhibition of corepressor binding, % at 4.78 µM; 0.12% of 320,000 active; AID 2300;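 active means percent inhibition above the cutoff of mean plus 3 SD of all tested compounds, set per screening campaign, cut at about 20% in these data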;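 further: 0% = DMSO wells and 100% = biotin wells as full block of FRET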
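Material – GST-tagged NR2E3 plus biotinylated RetCOR corepressor · Quantity – NR2E3 fusion 1.35 nM · Times – 5 h incubation at 4 °C · Medium – pH 7.5 Tris-based buffer · Technique – TR-FRET, Eu(K)-anti-GST donor, streptavidin-D2 acceptor, ex 340, em 617/671 nm · Benchmarks – high control biotin, low control 0.6% DMSO · Format – 1536-well plates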
NR2E3 ag-2: human photoreceptor-specific nuclear receptor agonism. 0.35% of 360,000 active. Q9Y5X4. inhibition of corepressor binding, % at 3.98 µM. CHO-S Gal4-NCOR/VP16-NR2E3 two-hybrid, luciferase. AID 602229;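 active means inhibition above the mean of all tested compounds plus 3 SD, cut at about 70% in these data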;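 further: 0% = DMSO with NR2E3 transfected cells and 100% = cells lacking NR2E3 construct; higher means lower luciferase signal from less NR2E3 corepressor binding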
MC4R barr conf: human MC4R beta-arrestin agonism confirmation | 31% of 2,400 active | AID 602192 | shares compounds with MC4R ag barr | U2OS MC4R beta-arrestin recruitment, luminescence; scaled DMSO 0%, Melanotan II 100% | activation, % at 8.9 µM;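 active means mean activation across replicates above the hit cutoff set in the earlier primary screen, cut at about 8% in these data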
MOR DOR agonist: activates mu-delta opioid heterodimer, MC4R agonist counter-screen | shares compounds with MC4R ag barr | 5.8% of 2,400 active | AID 602194 | activation, % at 9.2 µM | U2OS PathHunter beta-arrestin, beta-gal luminescence; percent of deltorphin B response, DMSO zero;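 active means mean activation across replicates exceeds the hit threshold derived in the earlier primary screen, cut at about 18% in these data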;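 further: 100% = deltorphin B at 0.9 µM final and 0% = DMSO alone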
Starred values were filed as active, the others as inactive; . = not tested or not shown.

SMILES	MC4R antagonist	MC4R ag barr	PG9 binder	Rev-erbA mod	NR2E3 ag-1	NR2E3 ag-2	MC4R barr conf	MOR DOR agonist
Cc1cc(NC(=O)CCN2C(=O)/C(=C/c3ccccc3Cl)SC2=S)no1	4	16*	-4	1	-3	-15	5	3
O=C(NC(=S)Nc1ccc(S(=O)(=O)N2CCCCC2)cc1)c1cccs1	-1	13*	-1	1	-1	5	-4	2
COc1ccc(C(NC(=O)C2CCN(CCOc3ccc(Cl)cc3Cl)CC2)c2cccs2)cc1 (centres undefined)	5	111*	0	0	.	6	32*	11
CCOCC(=O)Nc1ccc(S(=O)(=O)Nc2ncccn2)cc1	-1	0	0	1	1	-29	.	.
O=C1C=C(OCCF)CC(c2ccc(Br)cc2)O1 (centres undefined)	.	.	0	-5	.	.	.	.
Nc1c(-c2cccs2)cnn1-c1nc(-c2ccc(Cl)cc2Cl)cs1	-1	19*	1	2	0	-15	21*	3
CCCCc1nc(C(N)=O)c2[nH]c(=O)n(-c3ccc(OC)cc3OC)c2n1	9	-2	.	.	-4	-11	.	.
CCCc1cc(-c2[nH]ncc2-c2ccc(C(=O)OCC)o2)c(O)cc1O	17	23*	-2	3	-1	5	10*	7
Cc1ccc(-n2c(COc3ccccc3)n[nH]c2=S)cc1	-3	-4	-1	-6	6	-7	.	.
N#Cc1nc(-c2ccc(OCc3ccc(Cl)cc3)cc2)oc1NCc1cccnc1	-1	15*	2	-3	5	-22	8	2
CC(C)(C)c1ccc(C(=O)Nc2ccc(NC(=O)c3ccco3)cc2)cc1	9	25*	1	2	-1	-19	6	13
Cc1cccc(NNC(=O)c2c(F)cccc2Cl)c1	-7	-1	1	-3	1	-34	.	.
CCc1ccc(NC(=O)C(=O)NCCN2CCN(S(C)(=O)=O)CC2)cc1	0	-2	1	1	1	-12	.	.
Cc1ccc(S(=O)(=O)N(C)C)cc1NC(=O)CSc1nc2ccccc2c(=O)n1CC1CCCO1 (centres undefined)	14	-2	1	1	0	-22	.	.
CN(CC(=O)NCCc1ccc(F)cc1)Cc1ccc(Br)cc1	18	3	-2	13	0	-6	.	.
CCCC(=O)N(Cc1cc(=O)[nH]c2ccccc12)c1ccc(C)cc1	3	1	1	-4	1	-16	.	.
Cc1nc2c(-c3ccc(F)cc3)c(C)nn2c(C)c1CCC(=O)Nc1ccccc1F	2	13*	0	8	0	-6	-2	4
CCOC(=O)c1[nH]c2ccc(Cl)cc2c1NC(=O)/C=C/c1ccc2c(c1)OCO2	-2	38*	-1	1	-2	-5	3	4
C=CCn1c(SCC(=O)NC(=O)NCc2ccco2)nc2sc(CC)cc2c1=O	-6	12*	0	-7	2	-8	2	3
Cc1ccc(-c2nsc3c(N4CCC(C(N)=O)CC4)ncnc23)cc1	11	-3	0	15	-5	5	.	.
COc1ccc(Nc2nc(-c3ccncc3)nc3ccccc23)cc1	19	19*	1	-1	-1	23	2	9
COc1ccc(CCNC(=O)Cn2c(=O)n(CC3CCCO3)c(=O)c3cc(OC)c(OC)cc32)cc1OC (centres undefined)	-1	0	-1	1	-1	-11	.	.
O=C(CN1c2ccccc2Sc2ccccc21)NNC(=O)Nc1ccc(Cl)c(Cl)c1	5	23*	0	7	1	-6	6	1
COc1ccc2c(c1)CCCC2NS(=O)(=O)OCC(Cl)(Cl)Cl (centres undefined)	9	10*	0	-23	0	10	3	10

Compound activity: PubChem, several laboratories
